Reference: ChEMBL document CHEMBL1949558, “Hypoxylonols C-F, benzo[j]fluoranthenes from Hypoxylon truncatum” (J Nat Prod, 2012)

Assays:
HUVEC = experiment: Antiangiogenic activity in HUVEC assessed as inhibition of cell proliferation after 72 hrs by MTT assay; type: functional, cell-based; conditions: Homo sapiens
Procedure, shortened: (§1)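 Cells were purchased and seeded at 3000/well on collagen-coated plates for 3 h at 37 °C, 5% CO2: HUVECs in EGM-2, HUAECs in EGM-2MV. The medium was then swapped to 1% FBS-EBM-2 for 21 h. VEGF (1 nM) and samples were added for 72 h. Proliferation was read with WST-8 at 450 nm, and inhibition was expressed as IC50.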

[1] = Antiangiogenic activity in HUAEC assessed as inhibition of cell proliferation after 72 hrs by MTT assay; type: functional; conditions: Homo sapiens; procedure, shortened: as §1

Row | Compound | IC50 (HUVEC) | IC50 [1]
1 | O=C1C[C@H]2C(=C3c4c2ccc(O)c4[C@H](O)C[C@@H]3O)c2cccc(O)c21 [HYPOXYLONOL F] | 17 µM | 14 µM
2 | CO[C@@H]1C[C@H](O)C2=C3c4cccc(O)c4C(=O)C[C@@H]3c3ccc(O)c1c32 [HYPOXYLONOL E] | 7.4 µM | 4.1 µM
3 | O=C1C[C@H]2C(=C3c4c2ccc(O)c4[C@@H](O)C[C@@H]3O)c2cccc(O)c21 [HYPOXYLONOL C] | 21 µM | 16 µM
4 | CCO[C@@H]1C[C@H](O)C2=C3c4cccc(O)c4C(=O)C[C@@H]3c3ccc(O)c1c32 [HYPOXYLONOL D] | 6.9 µM | 6.1 µM
5 | CCO[C@H]1C[C@H](O)C2=C3c4cccc(O)c4C(=O)C[C@@H]3c3ccc(O)c1c32 [HYPOXYLONOL A] | 15 µM | 16 µM
6 | CO[C@H]1C[C@H](O)C2=C3c4cccc(O)c4C(=O)C[C@@H]3c3ccc(O)c1c32 [HYPOXYLONOL B] | 24 µM | 24 µM
